Results gathered from unrelated publications.
Compare with care: the assays were run in different laboratories.
Matrix: plasma

SMILES | species | route | dose | setting | endpoint | result
Cl.[2H]C([2H])([2H])CC(=O)c1cnc(NC(=O)C2CC2)cc1Nc1cccc(-c2ncn(C([2H])([2H])[2H])n2)c1OC | human | oral | 10 mg | multiple doses, once daily, steady state | AUC | 796 ng·h/mL
CN1CC[C@@H](c2c(O)cc(O)c3c(=O)cc(-c4ccc(C(F)(F)F)cc4Cl)oc23)[C@@H]1CO | human | oral | 150 mg | patients | AUC(0-t) | 3760 ng·h/mL
COc1ccc([C@@H](O)c2cc(-c3ncnc4cc(N5CCOCC5)ccc34)c(F)cc2Cl)nn1 | human | oral | 400 mg | single dose, patients | AUC(0-t) | 14100 ng·h/mL
NC(=S)NN=Cc1ncccc1N | human | oral | 150 mg | – | AUC(0-inf) | 1030 ng·h/mL
CC(C)n1c(Nc2cccnc2)nc2cnc(Nc3ccc(N4CCN(C)CC4)cc3)nc21 | male human | oral | 100 mg | – | AUC(0-inf) | 853 ng·h/mL
CNC(=O)n1ccc2cc(Oc3ccnc(NC(=O)c4ccc(C5CCN(CCO)CC5)cc4)c3)c(OCCOC)cc21 | human | oral | 35 mg | single dose, fasted, healthy volunteers | AUC(0-inf) | 128 ng·h/mL
CC[C@H](C)CCCCC(=O)N[C@@H](CCN)C(=O)N[C@H](C(=O)N[C@@H](CCN)C(=O)N[C@H]1CCNC(=O)[C@H]([C@@H](C)O)NC(=O)[C@H](CCN)NC(=O)[C@H](CCN)NC(=O)[C@H](CC(C)C)NC(=O)[C@@H](Cc2ccccc2)NC(=O)[C@H](CCN)NC1=O)[C@@H](C)O | human | intravenous | 0.75 mg/kg | single dose, infusion | AUC(0-t) | 19600 ng·h/mL
Cc1ccc(C(=O)Nc2ccc(CN3CCN(C)CC3)c(C(F)(F)F)c2)cc1C#Cc1cnc2[nH]ncc2c1 | human | oral | 40 mg | single dose, healthy volunteers | AUC(0-t) | 246 ng·h/mL
Cn1cc(Nc2nc(N)nc(-c3cccc(-n4ccc5cc(C6CC6)cc(F)c5c4=O)c3CO)n2)cn1 | human | oral | 300 mg | single dose, fasted, healthy volunteers | AUC(0-t) | 11500 ng·h/mL
